Reference: ChEMBL document CHEMBL1154089, “Novel N-(3-carboxyl-9-benzyl-beta-carboline-1-yl)ethylamino acids: synthesis, anti-tumor evaluation, intercalating determination, 3D QSAR analysis and docking investigation” (Eur J Med Chem, 2009)

How the values were obtained:
HeLa = assay: Cytotoxicity against human HeLa cells after 48 hrs by MTT assay; assay type: functional, cell-based
How it was run: (§1)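 Cells grown in DMEM or RPMI-1640 with 10% FBS plus penicillin/streptomycin. Seeded at 5 × 10^4 cells/ml and given 4 h at 37 °C in 5% CO2 before the medium was replaced with compound (0.1–400 µM, DMSO vehicle; vehicle control 1% DMSO). After 48 h, MTT added (final 0.5 mg/ml) for 4 h. Formazan dissolved in DMSO and read at 570 nm. IC50 is the concentration giving 50% growth inhibition.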

HL-60 = assay: Cytotoxicity against human HL60 cells after 48 hrs by MTT assay; assay type: functional, cell-based; conditions: HL-60, 48 h; how it was run: as §1
[1] = Cytotoxicity against human MES-SA cells after 48 hrs by MTT assay; assay type: functional, cell-based; how it was run: as §1
CCRF S-180 [2] = assay: Antitumor activity against mouse S180 cells xenografted in ICR mouse assessed as inhibition of tumor growth at 89 umol/kg, ip administered 24 hrs after tumor implantation once daily for 7 consecutive days measured after 24 hrs last post dose; assay type: functional; conditions: CCRF S-180, ip
How it was run: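 S180 solid tumors in male ICR mice (10–12 weeks), 1 × 10^7 cells s.c. at the right armpit. Mice randomized at 24 h, n = 12 per group, and dosed i.p. daily in 0.2 ml 0.9% saline for 7 days. Tumors weighed 24 h after the final dose. Inhibition (%) = [(A − B)/A] × 100, where A is the mean tumor weight of saline controls and B is the mean of the treated group.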

[3] = Cytotoxicity against human H1299 cells after 48 hrs by MTT assay; assay type: functional, cell-based; conditions: NCI-H1299, 48 h; how it was run: as §1
CCRF S-180 [4] = assay: Antitumor activity against mouse S180 cells xenografted in ICR mouse assessed as decrease in tumor weight at 89 umol/kg, ip administered 24 hrs after tumor implantation once daily for 7 consecutive days measured after 24 hrs last post dose; assay type: functional
How it was run: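 Male ICR mice, 10–12 weeks old. Solid tumors from 1 × 10^7 viable S180 ascites cells in 0.2 ml 0.9% saline, injected s.c. at the right armpit. Random allocation at 24 h, 12 per group. Dosed i.p. daily in 0.2 ml 0.9% saline for 7 days. Saline-only negative control; cytarabine 89 µmol/kg positive control. Tumors excised and weighed 24 h after the last dose. ANOVA used for statistics.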

Mus musculus [5] = assay: Toxicity in mouse S180 cells xenografted in ICR mouse assessed as spleen index at 89 umol/kg, ip administered 24 hrs after tumor implantation once daily for 7 consecutive days measured after 24 hrs last post dose; assay type: organism-based, CCRF S-180; conditions: in vivo
How it was run: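 S180-bearing male ICR mice (n = 12) received 89 µmol/kg i.p. daily in 0.2 ml saline for 7 days. Killed under ether 24 h after the last dose; spleens excised and weighed. Spleen index given as mean ± SD, […] body weight.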

HepG2 = assay: Cytotoxicity against human HepG2 cells after 48 hrs by MTT assay; assay type: functional, cell-based; conditions: HepG2, 48 h; how it was run: as §1
Mus musculus [6] = assay: Toxicity in mouse S180 cells xenografted in ICR mouse assessed as increase in body weight at 89 umol/kg, ip administered 24 hrs after tumor implantation once daily for 7 consecutive days measured after 24 hrs last post dose; assay type: organism-based, CCRF S-180; conditions: in vivo
How it was run: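 S180-bearing male ICR mice, n = 12 per group, given 89 µmol/kg i.p. daily in 0.2 ml 0.9% saline for 7 days, starting 24 h after s.c. implantation. Animals weighed daily. Result expressed as body-weight increase from the start of treatment, in g, mean ± SD.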

Mus musculus [7] = assay: Toxicity in ICR mouse assessed as twitch at > 500 mg/kg, ip after 7 days; assay type: organism-based; set-up: dose 500 mg/kg, route intraperitoneal; conditions: in vivo, 168 h
How it was run: (§2)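 Mice fasted overnight with free access to water, then given a single i.p. injection of 150, 300 or 500 mg/kg in 0.2 ml of 0.9% saline. Groups of 12 (six male, six female). Animals were watched continuously for up to 7 days for abnormal behaviour (tremor, twitch, jumping, tetanus, supination) or death. They were sacrificed on day 7, and heart, liver and kidneys were checked macroscopically. LD50 was estimated graphically.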

Mus musculus [8] = assay: Toxicity in ICR mouse assessed as heart necropsy at > 500 mg/kg, ip after 7 days; assay type: organism-based; set-up: dose 500 mg/kg, route intraperitoneal; conditions: in vivo, 168 h; how it was run: as §2
Mus musculus [9] = assay: Toxicity in ICR mouse assessed as jumping at > 500 mg/kg, ip after 7 days; assay type: organism-based; set-up: dose 500 mg/kg, route intraperitoneal; conditions: in vivo, 168 h; how it was run: as §2
Mus musculus [10] = assay: Toxicity in ICR mouse assessed as liver necropsy at > 500 mg/kg, ip after 7 days; assay type: organism-based; set-up: dose 500 mg/kg, route intraperitoneal; conditions: in vivo, 168 h; how it was run: as §2
Mus musculus [11] = assay: Toxicity in ICR mouse assessed as death at > 500 mg/kg, ip after 7 days; assay type: organism-based; set-up: dose 500 mg/kg, route intraperitoneal; conditions: in vivo, 168 h; how it was run: as §2
Mus musculus [12] = assay: Toxicity in ICR mouse assessed as tetanus at > 500 mg/kg, ip after 7 days; assay type: organism-based; set-up: dose 500 mg/kg, route intraperitoneal; conditions: in vivo, 168 h; how it was run: as §2
Mus musculus [13] = assay: Toxicity in ICR mouse assessed as kidneys necropsy at > 500 mg/kg, ip after 7 days; assay type: organism-based, Kidney; set-up: dose 500 mg/kg, route intraperitoneal; conditions: in vivo, 168 h; how it was run: as §2
Mus musculus [14] = assay: Toxicity in ICR mouse assessed as supination at > 500 mg/kg, ip after 7 days; assay type: organism-based; set-up: dose 500 mg/kg, route intraperitoneal; conditions: in vivo, 168 h; how it was run: as §2
Mus musculus [15] = assay: Toxicity in ICR mouse assessed as tremor at > 500 mg/kg, ip after 7 days; assay type: organism-based; set-up: dose 500 mg/kg, route intraperitoneal; conditions: in vivo, 168 h; how it was run: as §2

Compound	IC50 (HeLa)	IC50 (HL-60)	IC50 [1]	inhibition in vivo at 89 µmol/kg (CCRF S-180 [2])	IC50 [3]	Activity (CCRF S-180 [4])	Activity (Mus musculus [5])	IC50 (HepG2)	Activity (Mus musculus [6])	Activity (Mus musculus [7])	Activity (Mus musculus [8])	Activity (Mus musculus [9])	Activity (Mus musculus [10])	Activity (Mus musculus [11])	Activity (Mus musculus [12])	Activity (Mus musculus [13])	Activity (Mus musculus [14])	Activity (Mus musculus [15])
O=C(O)c1cc2c3ccccc3n(Cc3ccccc3)c2c(CCN[C@@H](CO)C(=O)O)n1	210 µM	23.5 µM	136 µM	35.3%	83.8 µM	1.07 g	10.5 mg/g	174 µM	11.46 g									
CC(C)C[C@H](NCCc1nc(C(=O)O)cc2c3ccccc3n(Cc3ccccc3)c12)C(=O)O	189 µM	45.2 µM	71.2 µM	8.7%	69.9 µM	1.51 g	10.9 mg/g	176 µM	9.04 g									
O=C(O)c1cc2c3ccccc3n(Cc3ccccc3)c2c(CCN[C@@H](Cc2c[nH]c3ccccc23)C(=O)O)n1	393 µM	102 µM	11.7 µM	47.2%	57.3 µM	0.85 g	11.7 mg/g	107 µM	11.67 g									
CC[C@H](C)[C@H](NCCc1nc(C(=O)O)cc2c3ccccc3n(Cc3ccccc3)c12)C(=O)O	200 µM	33.2 µM	181 µM	1.6%	69 µM	1.62 g	13.6 mg/g	254 µM	13.56 g	Non-toxic	Non-toxic	Non-toxic	Non-toxic	Non-toxic	Non-toxic	Non-toxic	Non-toxic	Non-toxic
O=C(O)c1cc2c3ccccc3n(Cc3ccccc3)c2c(CCN[C@@H](Cc2c[nH]cn2)C(=O)O)n1	136 µM	160 µM	14.5 µM	9.7%	20 µM	1.49 g	11.9 mg/g	70.7 µM	11.87 g									
N=C(N)NCCC[C@H](NCCc1nc(C(=O)O)cc2c3ccccc3n(Cc3ccccc3)c12)C(=O)O	259 µM	40.9 µM	68.2 µM	37.7%	86.4 µM	1.03 g	12.7 mg/g	161 µM	11.19 g	Non-toxic	Non-toxic	Non-toxic	Non-toxic	Non-toxic	Non-toxic	Non-toxic	Non-toxic	Non-toxic
Nc1ccn([C@@H]2O[C@H](CO)[C@@H](O)[C@@H]2O)c(=O)n1 [CYTARABINE]				54.8%		0.74 g												
O=C(O)c1cc2c3ccccc3n(Cc3ccccc3)c2c(CCN2C(=O)CCC2C(=O)O)n1 (stereo not drawn)	> 400 µM	112 µM	45.9 µM	43%	97.6 µM	0.94 g	12.2 mg/g	> 400 µM	12.24 g									
